Experiments:
[1] = molecular target: Sphingosine 1-phosphate receptor 1 (Homo sapiens, UniProt P21453); test: Agonist activity at human recombinant S1P1 receptor expressed in CHO cells by GTPgammaS binding assay; type: functional, cell-based
[2] = molecular target: Sphingosine 1-phosphate receptor 3 (Homo sapiens, UniProt Q99500); test: Agonist activity at human recombinant S1P3 receptor expressed in CHO cells by GTPgammaS binding assay; type: functional, cell-based
Method in brief: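 Membranes from CHO cells expressing recombinant human receptor. Buffer 20 mM Hepes pH 7.4, 100 mM NaCl, 5 mM MgCl2, 0.1% fatty-acid-free BSA, 2.5% DMSO, GDP (1 uM for S1P1, 3 uM for S1P3), 50 pM 35S-GTPγS. Compound preincubated with membranes 30 min at room temperature, then 1 h with 35S-GTPγS. Reaction filtered and bound label counted. Specific binding is the 10 uM S1P signal minus the no-agonist signal. EC50 is the concentration giving 50% of specific binding; three independent assays.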

[3] = Intrinsic clearance in Wistar rat liver microsomes at 1 uM by LC-MS/MS analysis measured per mg of protein; type: ADME, Microsome
[4] = Intrinsic clearance in human liver microsomes at 1 uM by LC-MS/MS analysis measured per mg of protein; type: ADME, Microsome
[5] = Intrinsic clearance in rat hepatocytes at 1 uM by LC-MS/MS analysis measured per million cells; type: ADME, cell-based, Liver, Hepatocyte
[6] = Cmax in Wistar rat at 10 mg/kg, po and 1 mg/kg, iv; type: ADME, organism-based; conditions: in vivo
Method in brief: (§1)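 Male Wistar rats (n = 3) were dosed at 10 mg/kg orally and 1 mg/kg intravenously. Plasma pharmacokinetic parameters were derived from these runs.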

[7] = Bioavailability in Wistar rat at 10 mg/kg, po and 1 mg/kg, iv; type: ADME, organism-based; conditions: in vivo; method in brief: as §1
[8] = Half life in Wistar rat at 10 mg/kg, po and 1 mg/kg, iv; type: ADME, organism-based; conditions: in vivo; method in brief: as §1
[9] = Clearance in Wistar rat at 10 mg/kg, po and 1 mg/kg, iv; type: ADME, organism-based; conditions: in vivo; method in brief: as §1
[10] = Volume of distribution at steady state in Wistar rat at 10 mg/kg, po and 1 mg/kg, iv; type: ADME, organism-based; conditions: in vivo, read-out: Vdss; method in brief: as §1
Rattus norvegicus [11] = test: Immunomodulatory activity in normotensive Wistar rat assessed as change in circulating lymphocytes count at 10 mg/kg, po after 3 hrs relative to control; type: functional
Method in brief: (§2)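 Normotensive male Wistar rats were housed on a 12 h light/dark cycle with free chow and water. Compound was dissolved in DMSO and added to 7.5% aqueous gelatin (final 5% DMSO), then given by gavage at 10 mg/kg (n = 6). Vehicle was 95% gelatin (7.5%)/5% DMSO (n = 30). Blood was taken before dosing and at 3, 6 and 24 h and counted by hematology analyzer. Counts are % change from t = 0 h ± SEM.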

Rattus norvegicus [12] = test: Immunomodulatory activity in normotensive Wistar rat assessed as change in circulating lymphocytes count at 10 mg/kg, po after 6 hrs relative to control; type: functional; method in brief: as §2
Rattus norvegicus [13] = test: Immunomodulatory activity in normotensive Wistar rat assessed as change in circulating lymphocytes count at 10 mg/kg, po after 24 hrs relative to control; type: functional; method in brief: as §2

Chain of Sphingosine 1-phosphate receptor 3 (Q99500 whole entry): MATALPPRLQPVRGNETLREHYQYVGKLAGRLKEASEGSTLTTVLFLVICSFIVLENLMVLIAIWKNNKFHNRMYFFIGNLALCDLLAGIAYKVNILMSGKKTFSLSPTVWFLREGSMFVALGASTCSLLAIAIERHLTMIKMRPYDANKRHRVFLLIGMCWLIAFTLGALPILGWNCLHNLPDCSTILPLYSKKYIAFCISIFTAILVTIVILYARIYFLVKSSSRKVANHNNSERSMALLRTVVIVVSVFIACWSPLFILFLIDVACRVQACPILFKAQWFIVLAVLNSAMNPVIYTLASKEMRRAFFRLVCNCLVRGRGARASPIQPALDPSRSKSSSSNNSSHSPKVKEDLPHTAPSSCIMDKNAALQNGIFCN
Chain of Sphingosine 1-phosphate receptor 1 (P21453 whole entry): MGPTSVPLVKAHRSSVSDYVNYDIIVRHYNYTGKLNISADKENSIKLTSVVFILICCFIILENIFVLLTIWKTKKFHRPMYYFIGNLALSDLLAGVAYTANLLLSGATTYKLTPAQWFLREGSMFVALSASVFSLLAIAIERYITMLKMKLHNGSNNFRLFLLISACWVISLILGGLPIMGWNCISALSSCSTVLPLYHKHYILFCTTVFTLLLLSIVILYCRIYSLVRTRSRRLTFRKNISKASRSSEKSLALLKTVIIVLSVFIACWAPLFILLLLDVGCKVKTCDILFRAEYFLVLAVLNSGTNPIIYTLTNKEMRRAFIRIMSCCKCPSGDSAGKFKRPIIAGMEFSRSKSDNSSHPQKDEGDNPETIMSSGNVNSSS

| EC50 [1] | EC50 [2] | microsomal CLint at 1 µM [3] | microsomal CLint at 1 µM [4] | hepatocyte CLint at 1 µM [5] | Cmax [6] | bioavailability [7] | half-life [8] | clearance [9] | Vd [10] | SMILES | Activity (Rattus norvegicus [11]) | Activity (Rattus norvegicus [12]) | Activity (Rattus norvegicus [13]) |
| --- | --- | --- | --- | --- | --- | --- | --- | --- | --- | --- | --- | --- | --- |
| 34 nM | 139 nM | 158 µL/min/mg | 27 µL/min/mg | 19.8 µL/min/1e6 cells | 11 ng/mL | < 1% | 0.7 h | 105 mL/min/kg | 3 L/kg | Cc1ccccc1N1C(=O)/C(=C/c2ccc(O)c(Cl)c2)S/C1=N\C(C)C |  |  |  |
| 95 nM | 114 nM | 4 µL/min/mg | 4 µL/min/mg | 12 µL/min/1e6 cells | 499 ng/mL | 72% | 2 h | 32 mL/min/kg | 4 L/kg | CC(C)/N=C1\S/C(=C\c2ccc(OCCO)cc2)C(=O)N1c1ccccc1 |  |  |  |

| SMILES | EC50 [1] | EC50 [2] | microsomal CLint at 1 µM [3] | microsomal CLint at 1 µM [4] | hepatocyte CLint at 1 µM [5] | Cmax [6] | bioavailability [7] | half-life [8] | clearance [9] | Vd [10] | Activity (Rattus norvegicus [11]) | Activity (Rattus norvegicus [12]) | Activity (Rattus norvegicus [13]) |
| --- | --- | --- | --- | --- | --- | --- | --- | --- | --- | --- | --- | --- | --- |
| CCC/N=C1\S/C(=C\c2ccc(OCC(O)CO)c(Cl)c2)C(=O)N1c1ccccc1C (racemic) | 12 nM | 174 nM | 27 µL/min/mg | 4 µL/min/mg | 9.1 µL/min/1e6 cells | 311 ng/mL | 90% | 1.6 h | 41 mL/min/kg | 5.6 L/kg | -67% | -71% | 19% |
